Test results published in ChEMBL document CHEMBL3259739, “Synthesis and structure-activity relationship of trisubstituted thiazoles as Cdc7 kinase inhibitors” (Eur J Med Chem, 2014).

Columns and labels:
[1] = target: Dual specificity protein kinase CLK1 (Homo sapiens) (UniProt P49759); assay: Inhibition of CLK1 (unknown origin) at 1 uM relative to control; values are per cent of control
[2] = target: Ephrin type-A receptor 2 (Homo sapiens) (UniProt P29317); assay: Inhibition of EPHA2 (unknown origin) at 1 uM relative to control; values are per cent of control
[3] = target: Insulin-like growth factor 1 receptor (Homo sapiens) (UniProt P08069); assay: Inhibition of IGF1R (unknown origin) at 1 uM relative to control; values are per cent of control
[4] = target: Mitogen-activated protein kinase 1 (Homo sapiens) (UniProt P28482); assay: Inhibition of ERK2 (unknown origin) at 1 uM relative to control; values are per cent of control
[5] = target: Serine/threonine-protein kinase PLK1 (Homo sapiens) (UniProt P53350); assay: Inhibition of PLK1 (unknown origin) at 1 uM relative to control; conditions: values are per cent of control
How it was run: (§1)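 KinomeSCAN competitive binding panel of 100 kinases; compounds tested at 1 µM in duplicate; read-out is percent […] control.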

[6] = target: Angiopoietin-1 receptor (Homo sapiens) (UniProt Q02763); assay: Inhibition of TIE2 (unknown origin) at 1 uM relative to control; conditions: values are per cent of control
How it was run: as §1

[7] = target: Dual specificity protein kinase CLK4 (Homo sapiens) (UniProt Q9HAZ1); assay: Inhibition of CLK4 (unknown origin) at 1 uM relative to control; values are per cent of control
[8] = target: T1, Protein kinase C epsilon type (Homo sapiens) (UniProt Q02156); assay: Inhibition of PRKCE (unknown origin) at 1 uM relative to control; conditions: values are per cent of control
T1 sequence (whole entry): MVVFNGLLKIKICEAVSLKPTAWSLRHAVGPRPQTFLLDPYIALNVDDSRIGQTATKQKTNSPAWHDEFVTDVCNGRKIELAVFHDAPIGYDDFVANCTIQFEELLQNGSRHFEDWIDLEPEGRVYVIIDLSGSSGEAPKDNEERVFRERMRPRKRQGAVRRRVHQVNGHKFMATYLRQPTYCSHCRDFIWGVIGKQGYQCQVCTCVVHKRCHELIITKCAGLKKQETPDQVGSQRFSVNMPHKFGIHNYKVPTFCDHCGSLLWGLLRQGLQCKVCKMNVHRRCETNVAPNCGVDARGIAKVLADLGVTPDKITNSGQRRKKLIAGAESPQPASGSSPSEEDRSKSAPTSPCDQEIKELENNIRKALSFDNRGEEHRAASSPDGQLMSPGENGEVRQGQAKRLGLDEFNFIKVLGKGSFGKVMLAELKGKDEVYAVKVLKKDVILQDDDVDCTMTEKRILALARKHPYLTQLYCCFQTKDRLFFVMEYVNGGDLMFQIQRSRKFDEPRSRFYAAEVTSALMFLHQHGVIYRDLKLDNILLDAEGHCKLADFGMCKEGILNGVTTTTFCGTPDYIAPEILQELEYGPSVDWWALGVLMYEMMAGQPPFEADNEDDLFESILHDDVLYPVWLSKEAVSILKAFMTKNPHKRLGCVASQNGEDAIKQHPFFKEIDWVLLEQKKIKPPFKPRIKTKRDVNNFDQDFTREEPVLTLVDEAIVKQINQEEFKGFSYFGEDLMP
How it was run: as §1

[9] = target: Casein kinase I isoform delta (Homo sapiens, UniProt P48730); assay: Inhibition of CSNK1D (unknown origin) at 1 uM relative to control; values are per cent of control
[10] = target: Casein kinase II subunit alpha (Homo sapiens) (UniProt P68400); assay: Inhibition of CSNK2A1 (unknown origin) at 1 uM relative to control; values are per cent of control
[11] = target: Mitogen-activated protein kinase kinase kinase 9 (Homo sapiens) (UniProt P80192); assay: Inhibition of MLK1 (unknown origin) at 1 uM relative to control; values are per cent of control
[12] = target: Non-receptor tyrosine-protein kinase TYK2 (Homo sapiens) (UniProt P29597); assay: Inhibition of JH1 catalytic domain of TYK2 (unknown origin) at 1 uM relative to control; conditions: values are per cent of control
How it was run: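 Competitive binding panel (KinomeSCAN) of 100 kinases, with compound tested at 1 µM in duplicate. The read-out was percent inhibition relative to control.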

[13] = target: Serine/threonine-protein kinase 32B (Homo sapiens) (UniProt Q9NY57); assay: Inhibition of YANK2 (unknown origin) at 1 uM relative to control; conditions: values are per cent of control
How it was run: as §1

[14] = target: Interferon-induced, double-stranded RNA-activated protein kinase (Homo sapiens) (UniProt P19525); assay: Inhibition of PRKR (unknown origin) at 1 uM relative to control; conditions: values are per cent of control
How it was run: as §1

[15] = target: Phosphatidylinositol 4,5-bisphosphate 3-kinase catalytic subunit alpha isoform (Homo sapiens) (UniProt P42336); assay: Inhibition of PIK3CA (unknown origin) at 1 uM relative to control; conditions: values are per cent of control
How it was run: as §1

[16] = target: Protein-tyrosine kinase 6 (Homo sapiens) (UniProt Q13882); assay: Inhibition of BRK (unknown origin) at 1 uM relative to control; values are per cent of control
[17] = target: T2, Serine/threonine-protein kinase 4 (Homo sapiens) (UniProt Q13043); assay: Inhibition of MST2 (unknown origin) at 1 uM relative to control; values are per cent of control
T2 sequence (whole entry): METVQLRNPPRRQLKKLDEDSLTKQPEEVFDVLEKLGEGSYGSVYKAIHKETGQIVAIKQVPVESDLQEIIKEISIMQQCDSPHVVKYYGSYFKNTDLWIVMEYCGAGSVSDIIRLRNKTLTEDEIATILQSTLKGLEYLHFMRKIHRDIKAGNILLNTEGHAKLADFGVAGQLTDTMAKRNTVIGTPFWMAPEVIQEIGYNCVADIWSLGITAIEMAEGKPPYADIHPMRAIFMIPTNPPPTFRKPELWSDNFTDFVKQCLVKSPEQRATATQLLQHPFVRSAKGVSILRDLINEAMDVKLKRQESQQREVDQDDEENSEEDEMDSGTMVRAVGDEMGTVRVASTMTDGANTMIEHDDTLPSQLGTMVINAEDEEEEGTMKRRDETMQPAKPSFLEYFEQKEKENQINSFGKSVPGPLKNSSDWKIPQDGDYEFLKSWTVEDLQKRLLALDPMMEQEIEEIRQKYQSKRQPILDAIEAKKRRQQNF

[18] = target: Casein kinase I isoform gamma-2 (Homo sapiens) (UniProt P78368); assay: Inhibition of CSNK1G2 (unknown origin) at 1 uM relative to control; values are per cent of control
[19] = target: Serine/threonine-protein kinase PAK 2 (Homo sapiens) (UniProt Q13177); assay: Inhibition of PAK2 (unknown origin) at 1 uM relative to control; conditions: values are per cent of control
How it was run: as §1

Sequence of Mitogen-activated protein kinase kinase kinase 9 (Homo sapiens) (P80192 whole entry, looked up, the tested form may be a part): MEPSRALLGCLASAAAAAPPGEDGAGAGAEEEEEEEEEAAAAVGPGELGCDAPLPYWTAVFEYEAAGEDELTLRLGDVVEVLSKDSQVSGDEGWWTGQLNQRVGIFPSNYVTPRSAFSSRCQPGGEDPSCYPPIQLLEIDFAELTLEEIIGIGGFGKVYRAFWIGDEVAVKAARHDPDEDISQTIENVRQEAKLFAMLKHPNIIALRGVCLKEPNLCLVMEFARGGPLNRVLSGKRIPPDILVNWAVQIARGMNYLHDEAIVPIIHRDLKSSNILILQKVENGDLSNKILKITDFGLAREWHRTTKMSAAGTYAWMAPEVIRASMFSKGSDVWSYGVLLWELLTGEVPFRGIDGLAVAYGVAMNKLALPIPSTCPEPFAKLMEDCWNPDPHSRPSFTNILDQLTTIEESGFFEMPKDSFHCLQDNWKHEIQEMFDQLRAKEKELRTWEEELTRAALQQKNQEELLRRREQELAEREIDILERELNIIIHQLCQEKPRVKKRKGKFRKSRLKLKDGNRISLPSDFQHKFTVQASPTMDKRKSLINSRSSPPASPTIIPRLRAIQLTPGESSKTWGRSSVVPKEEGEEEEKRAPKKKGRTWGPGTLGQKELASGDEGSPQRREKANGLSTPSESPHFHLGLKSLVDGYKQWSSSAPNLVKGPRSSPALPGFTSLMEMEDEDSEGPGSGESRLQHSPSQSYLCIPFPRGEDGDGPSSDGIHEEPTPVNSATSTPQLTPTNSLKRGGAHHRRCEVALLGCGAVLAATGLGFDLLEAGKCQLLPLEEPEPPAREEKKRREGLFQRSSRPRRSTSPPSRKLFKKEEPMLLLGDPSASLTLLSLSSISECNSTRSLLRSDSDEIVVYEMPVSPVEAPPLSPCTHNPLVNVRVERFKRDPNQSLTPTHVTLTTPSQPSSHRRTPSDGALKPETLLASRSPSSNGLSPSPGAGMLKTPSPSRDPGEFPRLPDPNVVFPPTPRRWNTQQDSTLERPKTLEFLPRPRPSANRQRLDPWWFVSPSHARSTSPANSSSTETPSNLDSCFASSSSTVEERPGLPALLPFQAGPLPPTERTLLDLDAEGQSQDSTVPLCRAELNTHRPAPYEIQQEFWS
Sequence of Ephrin type-A receptor 2 (Homo sapiens) (P29317 whole entry): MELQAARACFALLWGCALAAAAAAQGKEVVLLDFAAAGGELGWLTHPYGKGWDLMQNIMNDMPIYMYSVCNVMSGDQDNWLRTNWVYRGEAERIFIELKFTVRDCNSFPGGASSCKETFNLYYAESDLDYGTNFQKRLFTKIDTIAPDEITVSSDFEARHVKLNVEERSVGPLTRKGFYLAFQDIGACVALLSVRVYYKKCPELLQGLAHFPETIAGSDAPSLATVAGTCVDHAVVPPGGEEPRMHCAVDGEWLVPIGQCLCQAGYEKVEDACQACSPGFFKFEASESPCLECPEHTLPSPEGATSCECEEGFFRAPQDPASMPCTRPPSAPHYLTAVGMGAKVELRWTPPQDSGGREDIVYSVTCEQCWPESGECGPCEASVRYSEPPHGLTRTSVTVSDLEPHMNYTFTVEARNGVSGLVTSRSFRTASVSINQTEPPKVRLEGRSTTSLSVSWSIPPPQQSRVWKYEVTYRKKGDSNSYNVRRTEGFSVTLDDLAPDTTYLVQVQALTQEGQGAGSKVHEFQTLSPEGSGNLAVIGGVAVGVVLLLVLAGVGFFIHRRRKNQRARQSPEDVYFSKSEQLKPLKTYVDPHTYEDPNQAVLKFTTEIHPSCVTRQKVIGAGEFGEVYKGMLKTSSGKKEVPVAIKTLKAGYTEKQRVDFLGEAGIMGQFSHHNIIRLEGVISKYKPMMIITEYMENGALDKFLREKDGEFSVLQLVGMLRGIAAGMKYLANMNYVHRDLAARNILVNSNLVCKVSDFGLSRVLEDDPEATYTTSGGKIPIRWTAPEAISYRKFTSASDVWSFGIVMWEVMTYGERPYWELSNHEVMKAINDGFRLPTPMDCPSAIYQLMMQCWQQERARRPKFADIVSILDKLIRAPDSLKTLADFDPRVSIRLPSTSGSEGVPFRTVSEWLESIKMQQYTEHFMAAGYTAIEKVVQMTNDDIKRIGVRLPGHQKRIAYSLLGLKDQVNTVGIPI
Sequence of Dual specificity protein kinase CLK1 (Homo sapiens) (P49759 whole entry, looked up): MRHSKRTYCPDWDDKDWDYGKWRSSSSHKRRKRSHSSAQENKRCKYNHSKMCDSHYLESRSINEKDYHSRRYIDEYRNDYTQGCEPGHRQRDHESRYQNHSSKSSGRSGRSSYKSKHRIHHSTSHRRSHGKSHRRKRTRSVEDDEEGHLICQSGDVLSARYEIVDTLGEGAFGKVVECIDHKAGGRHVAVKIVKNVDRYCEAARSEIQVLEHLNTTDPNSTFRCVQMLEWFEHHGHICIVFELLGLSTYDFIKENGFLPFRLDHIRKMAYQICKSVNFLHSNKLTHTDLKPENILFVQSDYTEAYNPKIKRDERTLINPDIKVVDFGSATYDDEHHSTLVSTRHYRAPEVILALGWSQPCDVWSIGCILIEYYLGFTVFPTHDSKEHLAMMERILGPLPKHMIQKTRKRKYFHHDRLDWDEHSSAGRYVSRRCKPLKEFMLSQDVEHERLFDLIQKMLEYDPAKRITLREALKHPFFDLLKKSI
Sequence of Mitogen-activated protein kinase 1 (Homo sapiens) (P28482 whole entry): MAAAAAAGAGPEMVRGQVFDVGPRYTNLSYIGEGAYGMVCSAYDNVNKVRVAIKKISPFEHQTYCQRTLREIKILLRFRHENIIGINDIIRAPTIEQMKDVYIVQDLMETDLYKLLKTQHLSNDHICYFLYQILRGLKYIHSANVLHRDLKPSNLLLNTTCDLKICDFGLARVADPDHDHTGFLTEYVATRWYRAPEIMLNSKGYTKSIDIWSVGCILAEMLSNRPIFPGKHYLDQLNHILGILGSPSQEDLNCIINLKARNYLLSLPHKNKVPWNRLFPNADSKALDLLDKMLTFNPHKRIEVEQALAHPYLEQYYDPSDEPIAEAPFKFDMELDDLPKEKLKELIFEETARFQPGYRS
Sequence of Casein kinase II subunit alpha (Homo sapiens) (P68400 whole entry, looked up): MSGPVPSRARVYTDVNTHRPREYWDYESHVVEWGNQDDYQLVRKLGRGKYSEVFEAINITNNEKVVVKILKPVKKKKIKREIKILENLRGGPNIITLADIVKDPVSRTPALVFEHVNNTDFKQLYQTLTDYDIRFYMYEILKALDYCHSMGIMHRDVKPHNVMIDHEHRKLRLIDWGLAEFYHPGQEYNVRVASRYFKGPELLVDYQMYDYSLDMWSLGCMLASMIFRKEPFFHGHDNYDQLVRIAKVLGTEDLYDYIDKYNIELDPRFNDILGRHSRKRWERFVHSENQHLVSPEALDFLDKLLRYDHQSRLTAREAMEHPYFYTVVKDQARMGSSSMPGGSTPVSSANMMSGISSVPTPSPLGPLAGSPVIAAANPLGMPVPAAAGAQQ
Sequence of Serine/threonine-protein kinase PLK1 (Homo sapiens) (P53350 whole entry): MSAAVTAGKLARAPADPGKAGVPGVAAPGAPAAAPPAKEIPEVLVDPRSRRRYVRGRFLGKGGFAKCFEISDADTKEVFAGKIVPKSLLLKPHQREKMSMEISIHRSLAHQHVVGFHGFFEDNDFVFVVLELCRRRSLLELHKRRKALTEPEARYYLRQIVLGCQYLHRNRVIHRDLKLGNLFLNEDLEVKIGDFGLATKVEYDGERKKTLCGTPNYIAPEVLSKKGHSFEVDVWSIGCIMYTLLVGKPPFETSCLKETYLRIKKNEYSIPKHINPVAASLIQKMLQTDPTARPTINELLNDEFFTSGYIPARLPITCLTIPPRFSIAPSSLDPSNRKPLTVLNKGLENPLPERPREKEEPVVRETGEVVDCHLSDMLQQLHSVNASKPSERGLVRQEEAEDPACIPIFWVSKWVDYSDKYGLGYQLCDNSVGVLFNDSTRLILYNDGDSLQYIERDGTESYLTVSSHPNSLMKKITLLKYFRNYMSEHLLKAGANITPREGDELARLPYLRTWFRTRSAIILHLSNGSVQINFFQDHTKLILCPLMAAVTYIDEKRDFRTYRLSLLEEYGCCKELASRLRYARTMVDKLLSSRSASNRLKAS
Sequence of Casein kinase I isoform gamma-2 (Homo sapiens) (P78368 whole entry, looked up, canonical isoform): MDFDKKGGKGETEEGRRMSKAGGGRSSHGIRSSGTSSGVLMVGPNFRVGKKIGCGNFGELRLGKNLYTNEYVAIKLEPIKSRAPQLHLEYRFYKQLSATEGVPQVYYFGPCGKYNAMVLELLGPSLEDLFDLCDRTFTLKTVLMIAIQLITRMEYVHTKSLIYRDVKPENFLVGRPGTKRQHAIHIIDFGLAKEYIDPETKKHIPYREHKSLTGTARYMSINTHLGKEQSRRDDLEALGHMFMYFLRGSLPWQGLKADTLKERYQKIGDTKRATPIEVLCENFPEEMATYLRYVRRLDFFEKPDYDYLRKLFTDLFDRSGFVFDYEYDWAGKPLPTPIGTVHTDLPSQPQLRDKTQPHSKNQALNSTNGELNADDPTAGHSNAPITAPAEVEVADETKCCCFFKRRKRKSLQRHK
Sequence of Casein kinase I isoform delta (P48730 whole entry, looked up, canonical isoform): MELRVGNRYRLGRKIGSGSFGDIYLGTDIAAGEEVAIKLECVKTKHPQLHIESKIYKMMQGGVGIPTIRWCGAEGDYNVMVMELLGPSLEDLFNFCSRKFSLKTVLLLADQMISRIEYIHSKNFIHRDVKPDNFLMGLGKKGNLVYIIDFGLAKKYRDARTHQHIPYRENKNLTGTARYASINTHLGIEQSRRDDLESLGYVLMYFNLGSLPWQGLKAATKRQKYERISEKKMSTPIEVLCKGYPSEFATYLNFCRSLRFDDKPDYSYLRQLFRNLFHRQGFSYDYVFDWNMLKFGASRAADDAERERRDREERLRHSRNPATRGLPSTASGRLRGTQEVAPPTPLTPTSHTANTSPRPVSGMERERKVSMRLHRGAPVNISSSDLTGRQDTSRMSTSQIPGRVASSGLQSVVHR

Compound | residual activity [1] | residual activity [2] | residual activity [3] | residual activity [4] | residual binding, % of control [5] | residual binding, % of control [6] | residual activity [7] | residual binding, % of control [8] | residual activity [9] | residual activity [10] | residual activity [11] | residual binding, % of control [12] | residual binding, % of control [13] | residual binding, % of control [14] | residual binding, % of control [15] | residual activity [16] | residual activity [17] | residual activity [18] | residual binding, % of control [19]
CCOC(=O)c1sc(-c2ccncc2)nc1O | 90% | 78% | 85% | 93% | 100% | 67% | 92% | 100% | 90% | 50% | 90% | 100% | 82% | 92% | 100% | 94% | 84% | 77% | 99%
NC(=O)c1sc(-c2ccnc(N)n2)nc1-c1ccc(Cl)cc1Cl | 1.3% | 88% | 94% | 79% | 100% | 82% | 0% | 73% | 0.7% | 66% | 99% | 100% | 100% | 68% | 78% | 68% | 100% | 5% | 100%
COc1ccc(-c2nc(-c3ccnc(N)n3)sc2C(N)=O)c(Cl)c1 | 2.3% | 80% | 76% | 82% | 88% | 99% | 0% | 100% | 0.6% | 95% | 94% | 94% | 88% | 92% | 83% | 80% | 71% | 5.2% | 89%
